Tests used:
[1] = tested on: Pten^L/L prostate cancer mouse model; assay type: in vivo; conditions: Pten L/L mice; for apoptosis in prostate / cell proliferation in prostate: INK128 1 mg/kg or RAD001 10 mg/kg daily gavage
Method in brief: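 PtenL/L mice aged nine or twelve months were given daily oral gavage; vehicle was 5% polyvinylpropyline, 15% NMP, 80% water. Body weight was taken every 3 days for toxicity. In the 28-day study, prostates were MRI-imaged at 14 T on days 0 and 28. Prostates and lymph nodes were formalin-fixed and cut as 5 μm paraffin sections. Nodes were stained for CK8 and androgen receptor, and metastasis areas were measured.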

[2] = tested on: 4EBP1 and p70S6K1/2 phosphorylation; experiment: Preclinical trial in Pten L/L mice: mTOR effector phosphorylation; assay type: in vivo, mouse; conditions: INK128 1 mg/kg or RAD001 10 mg/kg daily gavage
Method in brief: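 Nine- and twelve-month-old PtenL/L mice were dosed daily by oral gavage, with vehicle 5% […], 15% NMP, 80% water. Whole prostates were removed, microdissected, frozen in liquid nitrogen and pulverised. Protein lysates were immunoblotted with antibodies to phospho-4EBP1 T37/46, 4EBP1, phospho-p70S6K T389, phospho-rpS6 S240/244 and rpS6.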

[3] = tested on: multiple cancer cell lines; experiment: Apoptosis analysis; assay type: cell-based, human
Method in brief: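 LNCaP and A498 cells, after treatment, were labelled with Annexin V-FITC and propidium iodide per kit instructions. Annexin/PI staining was acquired by flow cytometry to score apoptotic cells.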

GFP-labelled PC3 cells = experiment: Real-time imaging of cell migration; assay type: cell-based, human; conditions: starting at 6 h of treatment
Method in brief: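 GFP-labelled PC3 cells were plated on poly-D-lysine-coated chamber slides and left to adhere for 24 h. Wells were then scratch-wounded. Wide-field fluorescence time-lapse was run under CO2 and temperature control, with DIC and GFP frames every 2 min. Cell centroids were tracked manually to give xy paths, velocity and distance. Analysis covered hours 3–4 and 6–7 of treatment, with 34 cells per condition and ANOVA.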

[4] = tested on: Jurkat lymphoid cell line; conditions: cited from earlier work
[5] = tested on: mTOR effectors 4EBP1, p70S6K1/2 and AKT; experiment: Western blot of downstream mTOR effectors in PC3 cells; assay type: cell-based, human; conditions: PP242 2.5 μM, rapamycin 50 nM, 3-h treatment
[6] = tested on: PC3 human prostate cancer cells; experiment: Ribosome profiling of PC3 cells; assay type: cell-based; conditions: 3 h, rapamycin 50 nM

Structure (SMILES) | apoptosis in prostate [1] | cell proliferation in prostate [1] | regression of PIN lesions ([1]; RAD001 10 mg/kg daily gavage) | 4EBP1 and p70S6K1/2 phosphorylation [2] | decrease in prostatic intraepithelial neoplasia (PIN) lesions ([1]; INK128 1 mg/kg daily gavage) | prostate cancer volume ([1]; INK128 1 mg/kg daily gavage, MRI day 0 and day 28) | programmed cell death [3] | cancer cell migration (GFP-labelled PC3 cells) | sensitivity to rapamycin treatment [4] | activity of downstream mTOR effectors 4EBP1, p70S6K1/2 and AKT [5] | effect on gene expression by ribosome profiling [6]
CO[C@H]1C[C@@H]2CC[C@@H](C)[C@@](O)(O2)C(=O)C(=O)N2CCCC[C@H]2C(=O)O[C@H]([C@H](C)C[C@@H]2CC[C@@H](OCCO)[C@H](OC)C2)CC(=O)[C@H](C)/C=C(\C)[C@@H](O)[C@@H](OC)C(=O)[C@H](C)C[C@H](C)/C=C/C=C/C=C/1C [RAD001] | no significant effect | limited decrease | only partial regression | only decreased p70S6K1/2 phosphorylation levels |  |  |  |  |  |  | 
CC(C)n1nc(-c2ccc3oc(N)nc3c2)c2c(N)ncnc21 [INK128] | tenfold increase | decreased proliferation |  | completely restored to wild-type levels | 50% | marked reduction | induced programmed cell death | inhibits cancer cell migration |  |  | 
CO[C@H]1C[C@@H]2CC[C@@H](C)[C@@](O)(O2)C(=O)C(=O)N2CCCC[C@H]2C(=O)O[C@H]([C@H](C)C[C@@H]2CC[C@@H](O)[C@H](OC)C2)CC(=O)[C@H](C)/C=C(\C)[C@@H](O)[C@@H](OC)C(=O)[C@H](C)C[C@H](C)/C=C/C=C/C=C/1C [rapamycin] |  |  |  |  |  |  |  |  | particularly sensitive | only blocks p70S6K1/2 activity | did not markedly affect gene expression

Reference: PMC3663483 (Nature, 2012)
